Published values of several laboratories.
PLCD1: 1-phosphatidylinositol 4,5-bisphosphate phosphodiesterase delta-1 (PLCD1, Homo sapiens, UniProt P51178)
CSNK1D: Casein kinase I isoform delta (CSNK1D, Homo sapiens, UniProt P48730)
HTR2C: 5-hydroxytryptamine receptor 2C (HTR2C, Homo sapiens, UniProt P28335)
FLT3 ITD: Receptor-type tyrosine-protein kinase FLT3 (FLT3, Homo sapiens, UniProt P36888, ITD)
HTR2B: 5-hydroxytryptamine receptor 2B (HTR2B, Homo sapiens, UniProt P41595)
FLT3 F691L: Receptor-type tyrosine-protein kinase FLT3 (FLT3, Homo sapiens, UniProt P36888, F691L)

Structure (SMILES) | target | test | setting | quantity | value
CN(C)CCNC(=O)c1ccc(-c2nc3ccc4[nH]ncc4c3c3c2CCCCC3)c(F)c1 | Receptor-type tyrosine-protein kinase FLT3 (FLT3, Homo sapiens, UniProt P36888, D835Y) | enzyme activity, inhibitor |  | IC50 | 0.007 µM
CCOc1ccc(C(=O)CC(SCc2ccc(Br)cc2)C(=O)O)cc1 (stereo not drawn) | PLCD1 | ligand displacement, FP |  | Ki | > 1000 µM
N#Cc1ccccc1C#CCO | CSNK1D | binding, SPR |  | Kd | > 50 µM
COc1cc2c3c(c1OC)-c1c(OC)ccc(O)c1CC3N(C)CC2 (stereo not drawn) | HTR2C | cell-free assay, radioligand |  | Ki | 4.3 µM
COc1cccc(C(=O)CC(SCc2ccc(Cl)cc2)C(=O)O)c1 (stereo not drawn) | PLCD1 | ligand displacement, FP |  | Ki | > 1000 µM
CN(C)CCN(C)C(=O)c1ccc(-c2nc3ccc4[nH]ncc4c3c3c2CCCCC3)cc1 | FLT3 ITD | enzyme activity, inhibitor |  | IC50 | > 1 µM
COc1cc2c3c(c1OC)-c1c(OC)ccc(N4CCOCC4)c1CC3N(C)CC2 (stereo not drawn) | HTR2B | ligand displacement, radioligand |  | Ki | 0.773 µM
CCOc1ccc(-c2cc(C(=O)O)c(-c3ccc(Cl)cc3)o2)cc1 | PLCD1 | ligand displacement, FP |  | Ki | > 100 µM
CNc1cncc(Cl)n1 | CSNK1D | binding, SPR |  | Kd | > 50 µM
Cc1n[nH]c2ccc3nc(-c4ccc(C(=O)NCCN(C)C)cc4F)c4c(c3c12)CCCC4 | FLT3 F691L | enzyme activity, inhibitor |  | IC50 | 0.072 µM
Brc1cnc2nccnc2c1 | CSNK1D | binding, SPR |  | Kd | > 50 µM
CCOc1ccc(C(=O)CC(SCc2cccc(Br)c2)C(=O)O)cc1 (stereo not drawn) | PLCD1 | ligand displacement, FP |  | Ki | 630 µM
c1ccc(-c2nnc(NCc3ccccn3)o2)cc1 | CSNK1D | binding, SPR |  | Kd | > 50 µM
O=C(O)c1cc(-c2ccc(-c3ccc(Cl)s3)cc2)c2ccc(-c3ccc(C(F)(F)F)cc3)cc2c1 | HTR2C | cell-free assay, radioligand |  | Ki | 0.91 µM
COCCNC(=O)c1ccc(-c2nc3ccc4[nH]ncc4c3c3c2CCCC3)cc1 | FLT3 ITD | enzyme activity, inhibitor |  | IC50 | 0.664 µM
CCOc1cccc(C(=O)CC(SCc2ccc(Cl)cc2)C(=O)O)c1 (stereo not drawn) | PLCD1 | ligand displacement, FP |  | Ki | 474 µM
CN(C)CCNC(=O)c1ccc(-c2nc3ccc4[nH]ncc4c3c3c2CCCC3)cc1 | FLT3 ITD | enzyme activity, inhibitor |  | IC50 | 0.086 µM
c1ccc(-c2oc3ncnc(NCCCN4CCOCC4)c3c2-c2ccccc2)cc1 | CSNK1D | binding, SPR |  | Kd | > 50 µM
Cc1n[nH]c2ccc3nc(-c4ccc(C(=O)N(C)CCN(C)C)cc4)c4c(c3c12)CCC(F)(F)C4 | FLT3 ITD | enzyme activity, inhibitor |  | IC50 | > 1 µM
CCOc1ccc(C(=O)CC(SCc2ccc(Cl)cc2)C(=O)OC)cc1 (stereo not drawn) | PLCD1 | ligand displacement, FP |  | Ki | > 1000 µM
Brc1ccc2nccnc2c1 | CSNK1D | binding, SPR |  | Kd | > 50 µM
Cc1n[nH]c2ccc3nc(-c4ccc(C(=O)NCCN(C)C)cc4)c4c(c3c12)CCCCC4 | Receptor-type tyrosine-protein kinase FLT3 (FLT3, Homo sapiens, UniProt P36888) | enzyme activity, inhibitor |  | IC50 | 0.099 µM
CCOc1ccc(C(=O)CC(SCc2ccc(Cl)cc2)C(=O)O)cc1OCC (stereo not drawn) | PLCD1 | ligand displacement, FP |  | Ki | > 1000 µM
c1cc(CN2CCCNCCNCCCNCC2)ccc1CN1CCCNCCNCCCNCC1 | CSNK1D | binding, SPR |  | Kd | > 50 µM
Cc1n[nH]c2ccc3nc(-c4ccc(C(=O)NCCN(C)C)cc4)c4c(c3c12)CCCC4 | FLT3 F691L | enzyme activity, inhibitor |  | IC50 | 0.053 µM
CCCNC(=O)c1ccc2c3c1C(CC(F)(F)F)CN3CCNC2 (racemic) | HTR2B | ligand displacement, radioligand | cell membranes | Ki | 2.25 µM
CN(C)C(=O)c1cc2cnc(Nc3ccc(C(=O)NCCCCCCOc4cccc5c4C(=O)N(C4CCC(=O)NC4=O)C5=O)cc3)nc2n1C1CCCC1 (stereo not drawn) | Ephrin type-B receptor 6 (EPHB6, Homo sapiens, UniProt O15197) | binding, competition with immobilised ligand |  | Kd | < 0.2 µM
COc1cc2c3c(c1OC)-c1c(OC)ccc(Br)c1CC3N(C)CC2 (stereo not drawn) | HTR2C | cell-free assay, radioligand |  | Ki | 2.2 µM
N#Cc1ccc(O)cc1F | CSNK1D | binding, SPR |  | Kd | 20 to 50 µM
CCOc1ccc(C(=O)CC(SCc2ccccc2Br)C(=O)O)cc1 (stereo not drawn) | PLCD1 | ligand displacement, FP |  | Ki | > 1000 µM
